Data published in ChEMBL document CHEMBL4325889, “Natural products hybrids: 3,5,4'-Trimethoxystilbene-5,6,7-trimethoxyflavone chimeric analogs as potential cytotoxic agents against diverse human cancer cells” (Eur J Med Chem, 2019).

What was measured:
Assay type in all cases: functional
[1] = system: MCF7; experiment: Growth inhibition of human MCF7 cells at 10 uM after 48 hrs by SRB assay relative to control; conditions: MCF7, 48 h, read-out: GI
Outline: (§1)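 Screened at the National Cancer Institute by the standard NCI protocol using the sulforhodamine B assay, which measures cellular protein. Single dose of 10 µM. Result is percent growth inhibition; values above 100% mean cell number fell below the initial population. Values are the average of duplicates.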

[2] = system: RXF 393; experiment: Growth inhibition of human RXF393 cells at 10 uM after 48 hrs by SRB assay relative to control; conditions: RXF 393, 48 h, read-out: GI; outline: as §1
[3] = system: OVCAR-4; experiment: Growth inhibition of human OVCAR4 cells at 10 uM after 48 hrs by SRB assay relative to control; conditions: OVCAR-4, 48 h, read-out: GI; outline: as §1
[4] = system: Hs-578T; experiment: Growth inhibition of human Hs 578T cells at 10 uM after 48 hrs by SRB assay relative to control; conditions: read-out: GI; outline: as §1
[5] = system: OVCAR-5; experiment: Growth inhibition of human OVCAR5 cells at 10 uM after 48 hrs by SRB assay relative to control; conditions: OVCAR-5, 48 h, read-out: GI; outline: as §1
[6] = system: DU-145; experiment: Growth inhibition of human DU145 cells at 10 uM after 48 hrs by SRB assay relative to control; conditions: DU-145, 48 h, read-out: GI; outline: as §1
[7] = system: RPMI-8226; experiment: Growth inhibition of human RPMI8226 cells at 10 uM after 48 hrs by SRB assay relative to control; conditions: RPMI-8226, 48 h, read-out: GI; outline: as §1
[8] = system: IGROV-1; experiment: Growth inhibition of human IGROV1 cells at 10 uM after 48 hrs by SRB assay relative to control; conditions: IGROV-1, 48 h, read-out: GI; outline: as §1
[9] = system: BT-549; experiment: Growth inhibition of human BT549 cells at 10 uM after 48 hrs by SRB assay relative to control; conditions: BT-549, 48 h, read-out: GI; outline: as §1
[10] = system: CCRF-CEM; experiment: Growth inhibition of human CCRF-CEM cells at 10 uM after 48 hrs by SRB assay relative to control; conditions: read-out: GI; outline: as §1
[11] = system: MOLT-4; experiment: Growth inhibition of human MOLT4 cells at 10 uM after 48 hrs by SRB assay relative to control; conditions: MOLT-4, 48 h, read-out: GI; outline: as §1
[12] = system: NCI/ADR-RES; experiment: Growth inhibition of human NCI/ADR-RES cells at 10 uM after 48 hrs by SRB assay relative to control; conditions: read-out: GI; outline: as §1
[13] = system: SF-539; experiment: Growth inhibition of human SF539 cells at 10 uM after 48 hrs by SRB assay relative to control; conditions: SF-539, 48 h, read-out: GI; outline: as §1
[14] = system: SR; experiment: Growth inhibition of human SR cells at 10 uM after 48 hrs by SRB assay relative to control; conditions: read-out: GI
Outline: (§2)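 NCI screen against its human cancer cell line panel by the standard NCI protocol, SRB protein stain. Single dose of 10 μM. Percent growth inhibition versus control; values above 100% mean the cell population fell below the starting number. Each value is the mean of duplicates.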

[15] = system: SW-620; experiment: Growth inhibition of human SW620 cells at 10 uM after 48 hrs by SRB assay relative to control; conditions: SW-620, 48 h, read-out: GI; outline: as §2
[16] = system: K562; experiment: Growth inhibition of human K562 cells at 10 uM after 48 hrs by SRB assay relative to control; conditions: K562, 48 h, read-out: GI; outline: as §1
[17] = system: UACC-257; experiment: Growth inhibition of human UACC257 cells at 10 uM after 48 hrs by SRB assay relative to control; conditions: UACC-257, 48 h, read-out: GI; outline: as §2
[18] = system: MDA-MB-468; experiment: Growth inhibition of human MDA-MB-468 cells at 10 uM after 48 hrs by SRB assay relative to control; conditions: MDA-MB-468, 48 h, read-out: GI; outline: as §1
[19] = system: SK-MEL-2; experiment: Growth inhibition of human SK-MEL-2 cells at 10 uM after 48 hrs by SRB assay relative to control; conditions: SK-MEL-2, 48 h, read-out: GI; outline: as §1
[20] = system: SNB-75; experiment: Growth inhibition of human SNB75 cells at 10 uM after 48 hrs by SRB assay relative to control; conditions: SNB-75, 48 h, read-out: GI; outline: as §2
[21] = system: SF-295; experiment: Growth inhibition of human SF295 cells at 10 uM after 48 hrs by SRB assay relative to control; conditions: SF-295, 48 h, read-out: GI; outline: as §1
[22] = system: HL-60(TB); experiment: Growth inhibition of human HL-60(TB) cells at 10 uM after 48 hrs by SRB assay relative to control; conditions: HL-60, 48 h, read-out: GI
Outline: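 Run at NCI under its standard single-dose protocol against a leukemia cell panel. Cells were exposed to 10 µM; growth was read by sulforhodamine B staining of cellular protein and expressed as % growth inhibition versus untreated control. Values above 100% mean the cell population fell below the starting count (cytocidal). Each value is the average of duplicates.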

[23] = system: LOX IMVI; experiment: Growth inhibition of human LOXIMVI cells at 10 uM after 48 hrs by SRB assay relative to control; conditions: read-out: GI; outline: as §1
[24] = system: OVCAR-3; experiment: Growth inhibition of human OVCAR3 cells at 10 uM after 48 hrs by SRB assay relative to control; conditions: OVCAR-3, 48 h, read-out: GI; outline: as §1
[25] = system: SK-MEL-28; experiment: Growth inhibition of human SK-MEL-28 cells at 10 uM after 48 hrs by SRB assay relative to control; conditions: SK-MEL-28, 48 h, read-out: GI; outline: as §1
[26] = system: SK-MEL-5; experiment: Growth inhibition of human SK-MEL-5 cells at 10 uM after 48 hrs by SRB assay relative to control; conditions: SK-MEL-5, 48 h, read-out: GI; outline: as §1
[27] = system: CAKI-1; experiment: Growth inhibition of human Caki1 cells at 10 uM after 48 hrs by SRB assay relative to control; conditions: CAKI-1, 48 h, read-out: GI; outline: as §1
[28] = system: NCI-H23; experiment: Growth inhibition of human NCI-H23 cells at 10 uM after 48 hrs by SRB assay relative to control; conditions: NCI-H23, 48 h, read-out: GI; outline: as §1
[29] = system: NCI-H522; experiment: Growth inhibition of human NCI-H522 cells at 10 uM after 48 hrs by SRB assay relative to control; conditions: NCI-H522, 48 h, read-out: GI; outline: as §1
[30] = system: U-251; experiment: Growth inhibition of human U251 cells at 10 uM after 48 hrs by SRB assay relative to control; conditions: U-251, 48 h, read-out: GI; outline: as §2
[31] = system: HCC 2998; experiment: Growth inhibition of human HCC2998 cells at 10 uM after 48 hrs by SRB assay relative to control; conditions: HCC 2998, 48 h, read-out: GI; outline: as §1
[32] = system: PC-3; experiment: Growth inhibition of human PC3 cells at 10 uM after 48 hrs by SRB assay relative to control; conditions: PC-3, 48 h, read-out: GI; outline: as §1
[33] = system: HOP-92; experiment: Growth inhibition of human HOP92 cells at 10 uM after 48 hrs by SRB assay relative to control; conditions: HOP-92, 48 h, read-out: GI; outline: as §1

SMILES | inhibition of growth at 10 µM [1] [%] | inhibition of growth at 10 µM [2] [%] | inhibition of growth at 10 µM [3] [%] | inhibition of growth at 10 µM [4] [%] | inhibition of growth at 10 µM [5] [%] | inhibition of growth at 10 µM [6] [%] | inhibition of growth at 10 µM [7] [%] | inhibition of growth at 10 µM [8] [%] | inhibition of growth at 10 µM [9] [%] | inhibition of growth at 10 µM [10] [%] | inhibition of growth at 10 µM [11] [%] | inhibition of growth at 10 µM [12] [%] | inhibition of growth at 10 µM [13] [%] | inhibition of growth at 10 µM [14] [%] | inhibition of growth at 10 µM [15] [%] | inhibition of growth at 10 µM [16] [%] | inhibition of growth at 10 µM [17] [%] | inhibition of growth at 10 µM [18] [%] | inhibition of growth at 10 µM [19] [%] | inhibition of growth at 10 µM [20] [%] | other results
COc1ccc(C(=O)Nc2cccc(-c3cc(=O)c4c(O)c(OC)c(OC)cc4o3)c2)cc1 | 9.78 | 4.27 | 4.66 | 25.8 | 0.04 | 5.4 | 25.2 | 2.38 | 9.6 | 11.9 | 19.1 | 13.3 | 15.3 | 20.8 | 9.52 | 11.9 | 13.6 | -6.18 | 16.6 | 32.5 | inhibition of growth at 10 µM [21]: 20.6%; inhibition of growth at 10 µM [22]: 15.4%; inhibition of growth at 10 µM [23]: 6.47%; inhibition of growth at 10 µM [24]: -0.49%; inhibition of growth at 10 µM [25]: 9.4%; inhibition of growth at 10 µM [26]: 16.2%; inhibition of growth at 10 µM [27]: 20%; inhibition of growth at 10 µM [28]: 15.7%; inhibition of growth at 10 µM [29]: 34.4%; inhibition of growth at 10 µM [30]: 28.9%; inhibition of growth at 10 µM [31]: 19.4%; inhibition of growth at 10 µM [32]: 19.6%; inhibition of growth at 10 µM [33]: 42.3%
COc1cc(NC(=O)c2cccc(-c3cc(=O)c4c(OC)c(OC)c(OC)cc4o3)c2)cc(OC)c1OC | 65.7 | 46.8 | 25.1 | 90.8 | 14 | 45.7 | 99.7 | 48.2 | 73 | 68.7 | 89.6 | 48.9 | 47.4 | 70.2 | 33 | 72.4 | 47.2 | 52.6 | 58.3 | 25.3 | inhibition of growth at 10 µM [21]: 55%; inhibition of growth at 10 µM [22]: 64%; inhibition of growth at 10 µM [23]: 75.6%; inhibition of growth at 10 µM [24]: 59.2%; inhibition of growth at 10 µM [25]: 36.5%; inhibition of growth at 10 µM [26]: 91.7%; inhibition of growth at 10 µM [27]: 59.4%; inhibition of growth at 10 µM [28]: 51.2%; inhibition of growth at 10 µM [29]: 65.3%; inhibition of growth at 10 µM [30]: 55.1%; inhibition of growth at 10 µM [31]: 25.9%; inhibition of growth at 10 µM [32]: 47.6%; inhibition of growth at 10 µM [33]: 75.3%
